Experimental data as given in article PMC11310838 (RSC Advances, 2024).

How the values were obtained:
Assay in all cases: Sulforhodamine B
HEPG2 cell line = type: cell-based, human; conditions: Homo sapiens, HepG2, 48 h, read-out: Percentage of cell growth inhibition at [100 μM] HEPG2
Method in brief: (§1)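 Carcinoma lines came from the National Cancer Institute, Cairo, and were grown as monolayers in DMEM with 10% FBS and 1% penicillin–streptomycin. Final DMSO was ≤0.1% (v/v). Cells were treated for 48 h either at a single 100 μM dose (% growth inhibition) or at 0, 6.25, 12.5, 25 and 50 μM. SRB staining was read at 570 nm as % viability. IC50 came from dose–response curve fitting.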

[1] = test system: HDF cell line (Human Dermal Fibroblasts); type: cell-based; conditions: Homo sapiens, HDF, 48 h, read-out: Percentage of cell growth inhibition at [100 μM] HDF
Method in brief: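 Normal human dermal fibroblasts came from the National Cancer Institute, Cairo. Final DMSO was ≤0.1% (v/v). Cells were exposed to the test compound at a single 100 μM dose for 48 h. Growth inhibition was measured by the sulforhodamine-B method, with absorbance read at 570 nm and expressed as percentage of cell viability.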

HCT116 cell line = type: cell-based, human; conditions: Homo sapiens, HCT-116, 48 h, read-out: Percentage of cell growth inhibition at [100 μM] HCT116
Method in brief: as §1

MCF7 cell line = type: cell-based, human; conditions: Homo sapiens, MCF7, 48 h, read-out: Percentage of cell growth inhibition at [100 μM] MCF7
Method in brief: as §1

**Q.** `NC(=S)NN=Cc1ccc(OCC(=O)N2CCN(C(=O)COc3ccc(C=NNC(N)=S)cc3)CC2)cc1` [Compound 7a, 1,1′-(Piperazine-1,4-diyl)bis(2-(4-(2-carbamothioylhydrazono)methylphenoxy)ethanone)] was tested. Which inhibition at 100 µM (HEPG2 cell line) did it give?
**A.** 83.3 ± 7.47%

**Q.** What about the inhibition at 100 µM [1] of the same compound?
**A.** 45.1 ± 30.1%

**Q.** What about the inhibition at 100 µM (HCT116 cell line) of the same compound?
**A.** 86.2 ± 5.33%

**Q.** What about the inhibition at 100 µM (MCF7 cell line) of the same compound?
**A.** 85.3 ± 5.2%

**Q.** Which results are given for `Cc1nc(NN=Cc2ccc(OCC(=O)N3CCN(C(=O)COc4ccc(C=NNc5nc(C)c(N=Nc6ccc(F)cc6)s5)cc4)CC3)cc2)sc1N=Nc1ccc(F)cc1` [Compound 9c, 1,1′-(Piperazine-1,4-diyl)bis(2-(4-(((4-methyl-5-(4-fluorophenylazo)thiazol-2-yl)hydrazono)-methyl)phenoxy)ethanone)]?
**A.** inhibition at 100 µM (HEPG2 cell line): 77.2 ± 3.1%; inhibition at 100 µM [1]: 67.7 ± 11.5%; inhibition at 100 µM (HCT116 cell line): 87.2 ± 4.53%; inhibition at 100 µM (MCF7 cell line): 90.3 ± 1.3%

**Q.** `Cc1nc(NN=Cc2ccc(OCC(=O)N3CCN(C(=O)COc4ccc(C=NNc5nc(C)c(N=Nc6ccc(Cl)cc6)s5)cc4)CC3)cc2)sc1N=Nc1ccc(Cl)cc1` [Compound 9d, 1,1′-(Piperazine-1,4-diyl)bis(2-(4-(((4-methyl-5-(4-chlorophenylazo)thiazol-2-yl)hydrazono)-methyl)phenoxy)ethanone)] was tested. Which inhibition at 100 µM (HEPG2 cell line) did it give?
**A.** 73.1 ± 5.28%

**Q.** What about the inhibition at 100 µM [1] of the same compound?
**A.** 57.7 ± 18%

**Q.** And the inhibition at 100 µM (HCT116 cell line)?
**A.** 89.1 ± 2.04%

**Q.** What about the inhibition at 100 µM (MCF7 cell line) of the same compound?
**A.** 90.5 ± 1.99%

**Q.** How did the inhibition at 100 µM (HEPG2 cell line) turn out when `Cc1ccc(N=Nc2sc(NN=Cc3ccccc3OCC(=O)N3CCN(C(=O)COc4ccccc4C=NNc4nc(C)c(N=Nc5ccc(C)cc5)s4)CC3)nc2C)cc1` [Compound 9f, 1,1′-(Piperazine-1,4-diyl)bis(2-(2-(((4-methyl-5-(4-tolylazo)thiazol-2-yl)hydrazono)methyl)-phenoxy)ethanone)] was run?
**A.** 93.5 ± 2.07%

**Q.** And the inhibition at 100 µM [1]?
**A.** 78.3 ± 3.64%

**Q.** And the inhibition at 100 µM (HCT116 cell line)?
**A.** 85.4 ± 6.41%

**Q.** And the inhibition at 100 µM (MCF7 cell line)?
**A.** 85.5 ± 2.11%

**Q.** For `Cc1nc(NN=Cc2ccccc2OCC(=O)N2CCN(C(=O)COc3ccccc3C=NNc3nc(C)c(N=Nc4ccc(F)cc4)s3)CC2)sc1N=Nc1ccc(F)cc1` [Compound 9g, 1,1′-(Piperazine-1,4-diyl)bis(2-(2-(((4-methyl-5-(4-fluorophenylazo)thiazol-2-yl)hydrazono)-methyl)phenoxy)ethanone)], which inhibition at 100 µM (HEPG2 cell line) is on record?
**A.** 91.8 ± 3.29%

**Q.** What about the inhibition at 100 µM [1] of the same compound?
**A.** 71.1 ± 21.6%

**Q.** And the inhibition at 100 µM (HCT116 cell line)?
**A.** 80.6 ± 7.04%

**Q.** What about the inhibition at 100 µM (MCF7 cell line) of the same compound?
**A.** 88.7 ± 4.11%

**Q.** Which inhibition at 100 µM (HEPG2 cell line) does the source give for `Cc1nc(NN=Cc2ccccc2OCC(=O)N2CCN(C(=O)COc3ccccc3C=NNc3nc(C)c(N=Nc4ccc(Cl)cc4)s3)CC2)sc1N=Nc1ccc(Cl)cc1` [Compound 9h, 1,1′-(Piperazine-1,4-diyl)bis(2-(2-(((4-methyl-5-(4-chlorophenylazo)thiazol-2-yl)hydrazono)-methyl)phenoxy)ethanone)] here?
**A.** 84 ± 3.07%

**Q.** And the inhibition at 100 µM [1]?
**A.** 56 ± 23.6%

**Q.** And the inhibition at 100 µM (HCT116 cell line)?
**A.** 77.7 ± 8.59%

**Q.** And the inhibition at 100 µM (MCF7 cell line)?
**A.** 81 ± 7.44%

**Q.** `Cc1nc(NN=Cc2ccccc2OCC(=O)N2CCN(C(=O)COc3ccccc3C=NNc3nc(C)c(N=Nc4ccc([N+](=O)[O-])cc4)s3)CC2)sc1N=Nc1ccc([N+](=O)[O-])cc1` [Compound 9j, 1,1′-(Piperazine-1,4-diyl)bis(2-(2-(((4-methyl-5-(4-nitrophenylazo)thiazol-2-yl)hydrazono)-methyl)phenoxy)ethanone)] was tested. Which inhibition at 100 µM (HEPG2 cell line) did it give?
**A.** 83.1 ± 7.22%

**Q.** And the inhibition at 100 µM [1]?
**A.** 12 ± 6.04%

**Q.** And the inhibition at 100 µM (HCT116 cell line)?
**A.** 87.7 ± 4.3%

**Q.** What about the inhibition at 100 µM (MCF7 cell line) of the same compound?
**A.** 71.4 ± 20.5%

**Q.** `O=C(COc1ccc(C=NN=c2sc(-c3ccccc3)nn2-c2ccccc2)cc1)N1CCN(C(=O)COc2ccc(C=NN=c3sc(-c4ccccc4)nn3-c3ccccc3)cc2)CC1` [Compound 13a, 1,1′-(Piperazine-1,4-diyl)bis(2-(4-(((3,5-diphenyl-1,3,4-thiadiazol-2(3H)-ylidene)hydrazono)-methyl)phenoxy)ethanone)] was tested. Which inhibition at 100 µM (HEPG2 cell line) did it give?
**A.** 71.4 ± 4.92%

**Q.** And the inhibition at 100 µM [1]?
**A.** 52.5 ± 14.8%

**Q.** What about the inhibition at 100 µM (HCT116 cell line) of the same compound?
**A.** 78.1 ± 5.78%

**Q.** What about the inhibition at 100 µM (MCF7 cell line) of the same compound?
**A.** 88.2 ± 1.88%
